Screening data: PubChem, several laboratories
Myeloid diff MLP – compounds promoting myeloid differentiation; ER-HoxA9 myeloid progenitors, lysozyme-GFP differentiation, flow cytometry; calls only at 10 µM; 360,000 tested, 1% active; AID 624256;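 active = normalized GFP-positive differentiation at or above the plate's own cutoff, the solvent-only control mean plus 3 SD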;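 also: cells exposed to compound for four days before flow analysis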
PP5 inh – inhibitors of human protein phosphatase 5 (PP5); P53041; 320,000 tested, 0.18% active; inhibition, % at 6.7 µM; purified PP5c, OMFP substrate fluorescence;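 active = inhibition above the campaign's mean inhibition across all tested compounds plus 3 SD, cut at about 9.5% in these data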
Target sequence (P53041 whole entry, looked up): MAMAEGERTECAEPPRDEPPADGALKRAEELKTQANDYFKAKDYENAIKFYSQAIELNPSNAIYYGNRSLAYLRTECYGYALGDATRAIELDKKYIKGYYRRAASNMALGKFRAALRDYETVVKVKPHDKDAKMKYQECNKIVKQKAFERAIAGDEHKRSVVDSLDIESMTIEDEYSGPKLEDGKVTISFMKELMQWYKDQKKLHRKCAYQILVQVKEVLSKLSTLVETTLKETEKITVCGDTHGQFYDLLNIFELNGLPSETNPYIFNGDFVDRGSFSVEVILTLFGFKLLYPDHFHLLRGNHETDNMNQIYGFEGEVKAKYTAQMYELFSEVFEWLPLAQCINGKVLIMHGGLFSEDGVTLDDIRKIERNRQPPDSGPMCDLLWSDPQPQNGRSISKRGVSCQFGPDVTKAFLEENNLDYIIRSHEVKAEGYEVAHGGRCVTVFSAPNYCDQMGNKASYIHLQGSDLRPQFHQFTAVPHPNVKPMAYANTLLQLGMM
HCV core dimer – blocks dimerization of HCV core protein; TR-FRET GST/Flag-core106 dimerization, 1536-well; 300,000 tested, 0.33% active; inhibition, % at 5 µM;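 active = inhibition above the mean of all tested compounds plus 3 SD, set per screening campaign, cut at about 45% in these data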
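Assay system: GST-tagged and Flag-tagged HCV core protein residues 1-106 / Times: compound-protein-antibody incubation 4 h at 22.5 °C / Signal: time-resolved FRET, ex 340 nm, em 617 and 671 nm / Evaluation: % inhibition based on acceptor/donor emission ratio / Benchmarks: wells lacking GST-core106 and wells with excess unlabelled core106 / Repeats: singlicate, one well per compound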
PP1 counter – counter-screen for PP5 inhibitors: inhibitors of human PP1-alpha; P62136; purified PP1alpha, OMFP fluorescence; inhibition, % at 6.7 µM; 320,000 tested, 0.9% active; AID 2235;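 active = inhibition above the mean inhibition of all tested compounds plus 3 SD, computed separately for each screening campaign, cut at about 15% in these data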
Fh CTSL1 inh – cathepsin L1 inhibition, PFM18AAP counter-screen. recombinant F. hepatica cathepsin L1, Z-Leu-Arg-MCA fluorescence. 300,000 tested, 0.49% active. inhibition, % at 5.96 µM;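 active = inhibition above the mean of all tested compounds plus 3 SD, set per screening campaign, cut at about 17% in these data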
NadD block – inhibitors of Staphylococcus aureus NadD; AID 602399; 360,000 tested, 0.78% active; inhibition, % at 20 µM; purified NadD enzyme, colorimetric absorbance read-out; in the data active = inhibition above about 26%
Myeloid diff CP1 – promotes myeloid progenitor differentiation. shares compounds with Myeloid diff MLP. ER-HoxA9 myeloid progenitors, GFP/Mac1 double-positive flow. calls only. 2,300 tested, 2% active. AID 651706;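 active = share of green or green-and-red cells above 9 and 9% in run 1 or 4 and 3% in run 2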
GFP autofluor – flagged as fluorescent in myeloid differentiation counter-screen. fluorescence response, % (concentration not given with the values). 2,300 tested, 7.4% active. shares compounds with Myeloid diff MLP. ER-HoxA9 myeloid progenitors, no estrogen, GFP autofluorescence flow cytometry; vehicle wells 0%, positive control 100%;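 active = over 5% cells positive for green fluorescent reporter, or over 2% positive for both it and APC stain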
Numbers stand for hits; i = inactive; ? = inconclusive; nt = not tested or not shown; + = active, no number. Compounds with a hit are over-represented: about 3.1% of the library has one in this group of screens.

SMILES | Myeloid diff MLP | PP5 inh | HCV core dimer | PP1 counter | Fh CTSL1 inh | NadD block | Myeloid diff CP1 | GFP autofluor
COc1ccc(-c2cc(=O)oc3c(C)c(OCC(=O)N(C)C)ccc23)cc1 | + | i | i | i | i | i | i | i
NC(=O)Nc1ccc(Oc2c(F)c(F)c(F)c(F)c2F)cc1 | i | i | i | i | i | i | i | i
Cc1ccsc1C(=O)NNC(=O)c1cccc(S(=O)(=O)N2CCCC2)c1 | i | i | nt | i | nt | i | nt | nt
CC(C)C[C@@H](CN1CCC[C@@H]1CN1C(=O)C(=O)NC[C@@H]1Cc1ccccc1)N1C[C@H](Cc2ccc(O)cc2)N(CC2CCCCC2)C(=O)C1=O | i | nt | nt | nt | nt | i | nt | nt
CC1=C(CC(=O)c2ccccc2)C(=O)c2ccccc2C1=O | + | i | i | i | i | i | i | 4.2
Cc1ccc(S(=O)(=O)N2C[C@H]3C(=O)C[C@@H](c4ccccc4)N(S(=O)(=O)c4ccc(C)cc4)[C@H]3C[C@H]2c2cccc(C)c2)cc1 | + | nt | nt | nt | nt | i | i | i
Cn1c(SCC(=O)c2ccccc2)nnc1-c1ccncc1 | i | i | i | i | i | i | nt | nt
Cc1nnc(N2CCC(C(=O)N3CCCCC3)CC2)c2nn(-c3ccc(Cl)cc3)c(C)c12 | ? | i | i | i | i | i | nt | nt
CC(=O)Oc1ccccc1/C=C/c1nc2ccccc2c(=O)o1 | i | i | i | i | i | i | nt | nt
N#C/C(=C/C1=C(N2CCOCC2)C(=C/c2cccc([N+](=O)[O-])c2)/CC1)C(=O)Nc1ccccc1F | + | nt | nt | nt | nt | i | i | 46
CCCOC(=O)c1c(NC(=O)CCCn2nc([N+](=O)[O-])c(Cl)c2C)sc(C(=O)OC)c1C | i | i | i | i | i | i | i | i
Cc1cccc(C)c1-n1nnnc1C1(C)CCC(=O)N1Cc1cccnc1 (stereo not drawn) | i | nt | nt | nt | nt | i | nt | nt
Cn1ccc(C(=O)OCC(=O)c2ccccc2)n1 | + | i | i | i | i | i | i | i
COc1ccc(-c2noc(-c3ccccc3C(=O)Nc3cccnc3)n2)cc1OC | i | i | i | i | i | i | nt | nt
CCOc1ccc(N(Cc2cc3cc(OC)ccc3[nH]c2=O)C(=O)C2CCCO2)cc1 (stereo not drawn) | + | i | i | i | i | i | i | i
c1ccc(-c2csc3ncnc(N4CCN(Cc5ccc6c(c5)OCO6)CC4)c23)cc1 | i | i | i | i | i | i | nt | nt
CC(=O)N/C(=N/c1nc(C)cc(C)n1)Nc1ccc(C)cc1C | i | i | i | i | i | i | nt | nt
O=C(Nc1nnc([C@@H]2C[C@H](O)[C@@H](CO)O2)s1)NC1CCCCC1 | i | nt | nt | nt | nt | i | nt | nt
Cc1cccc(N2CCN(C(=O)NCc3ccc(Cl)cc3)CC2)c1 | i | i | i | i | i | i | i | i
COc1cccc(C(O)c2nc(-c3ccccc3C)cs2)c1 (stereo not drawn) | + | nt | nt | nt | nt | i | i | i
Cc1cc(C)n(-c2nnc3n2N=C(c2c[nH]c4ccccc24)CS3)n1 | i | i | i | i | i | i | i | i
O=C(OCC(=O)N1CCCC1=O)c1ccc(Cl)cc1[N+](=O)[O-] | i | i | i | i | i | i | nt | nt
CCNC(=O)C1(C)CCN(C(=O)c2ccc(N(C)C)cc2)C1 (stereo not drawn) | i | nt | nt | nt | nt | i | nt | nt
COc1ccc(N(C(=O)CNC(=O)c2cccs2)C(C(=O)NCC2CCCO2)c2ccccc2)c(OC)c1 (stereo not drawn) | i | i | i | i | i | i | nt | nt
COc1ccccc1NC(=O)c1cccc(S(=O)(=O)N2CCN(c3ccccc3)CC2)c1 | i | i | nt | i | nt | i | i | i
SMILES | Myeloid diff MLP | PP5 inh | HCV core dimer | PP1 counter | Fh CTSL1 inh | NadD block | Myeloid diff CP1 | GFP autofluor
N#CCC(=O)Nc1ccc(C(=O)NNC(=O)c2ccccc2-n2cccc2)cc1 | i | i | nt | i | nt | i | nt | nt
Cc1ccc(N=C2NC(=O)/C(=C/c3cn(C)c4ccccc34)S2)cc1C | + | i | i | i | i | 34 | i | 35
Cc1cccc(NC(=O)C(=O)NCCc2c[nH]c3ccccc23)c1C | i | i | i | i | i | i | i | i
c1ccc(COc2ccc(-c3cc4nc(NCCCn5ccnc5)ccn4n3)cc2)cc1 | i | nt | nt | nt | nt | i | i | i
CCCCN1C[C@H](Cc2ccccc2)[C@@H](CC(=O)Nc2ccccc2)C1=O | i | i | i | i | i | i | i | i
Cc1cccc(/C=C/c2onc(C)c2S(=O)(=O)N2CCC(C(=O)NC(C)(C)C)CC2)c1 | i | i | i | i | i | i | nt | nt
CC(C)(C)c1ccc(C(=O)NCC(=O)OCC(=O)Nc2ccc3c(c2)OCCO3)cc1 | i | i | i | i | i | i | nt | nt
C[C@@H]1CN([C@H](C)CO)C(=O)CCCn2cc(nn2)CO[C@H]1CN(C)C(=O)Nc1ccc2c(c1)OCCO2 | i | nt | nt | nt | nt | i | nt | nt
O=C(NCc1ccccc1)c1cc(C2COCCN2C(=O)c2cccs2)on1 (stereo not drawn) | i | nt | nt | nt | nt | i | nt | nt
CCN(CC)c1ccc(/C=C2\CCC(/C=C(\C#N)C(=O)Nc3ccccc3F)=C2N2CCOCC2)cc1 | i | nt | nt | nt | nt | i | i | 5.5
COc1ccc(C(CNC(=O)COc2ccccc2C#N)N2CCOCC2)cc1 (stereo not drawn) | + | i | i | i | i | i | i | i
CCn1cc(C(=O)N2CCN(c3ccc([N+](=O)[O-])cc3)CC2)c(=O)c2ccc(C)nc21 | + | i | i | i | i | i | i | i
CCC/C(=N\NC(=O)c1ccco1)c1ccc(Cl)s1 | i | nt | nt | nt | nt | i | nt | nt
O=C(N/N=C/c1cccnc1)c1cccc(NC(=O)c2ccccc2Cl)c1 | + | i | i | i | i | i | i | i
C[C@H](O)[C@@H]1CN2CCc3c([nH]c4ccccc34)[C@@H]2C[C@@H]1N(C)C(=S)NCCc1ccccc1 | + | nt | nt | nt | nt | i | i | i
COc1ccc([C@H]2N[C@]3(CCCN(Cc4cccn4C)C3=O)[C@H]3C(=O)N(Cc4ccccc4)C(=O)[C@@H]23)cc1 | i | nt | nt | nt | nt | i | i | i
COc1cccc(Cn2nnc(C(=O)Nc3cc(C)ccc3OC)c2N)c1 | + | i | i | i | i | i | i | 88
CC(=O)CC1c2cc(F)ccc2C=C(c2ccsc2)N1c1ccc(C#CC2(O)CCCCC2)cc1 (stereo not drawn) | i | nt | nt | nt | nt | i | nt | nt
CCc1ccc(-c2nc(CS(=O)CC(=O)NC3CCCCCC3)c(C)o2)cc1 (stereo not drawn) | i | i | i | i | i | i | nt | nt
COc1ccc(-c2csc(Nc3ccc(S(=O)(=O)Nc4cc(C)on4)cc3)n2)cc1C | i | i | i | i | i | i | nt | nt
CCS(=O)(=O)N1CCC(C(=O)NCc2ccccc2OC)CC1 | + | i | i | i | i | i | i | i
COc1cc(C(=C(CC(=O)O)C(=O)O)c2ccc3c(c2)OCO3)cc(OC)c1OC | i | nt | nt | nt | nt | i | nt | nt
CCOc1ccc(CC(=O)N/N=C/c2cccnc2)cc1 | i | i | i | i | i | i | nt | nt
CS(=O)(=O)c1ccc2nc(NC(=O)CS(=O)(=O)Cc3ccccc3)sc2c1 | + | i | i | i | i | i | i | i
CCn1ncc(C2=NOC(C(=O)Nc3cc(OC)c(Cl)cc3OC)C2)c1C (stereo not drawn) | i | i | i | i | i | i | i | i
CCOc1ccc(C(=O)C[n+]2ccccc2C)cc1 | i | i | i | i | i | i | nt | nt
O=C(CSc1nnnn1-c1ccccc1)NCC1(N2CCOCC2)CCCCC1 | i | i | nt | i | nt | i | i | i
